Screening data deposited in PubChem by Johns Hopkins Ion Channel Center.
RGS4 block – inhibitors of human RGS4 | AID 463165 | HEK293 M3R/RGS4 inducible, Fluo-4 calcium flux; stronger effect = higher value; triggered by carbachol at its EC20 | 310,000 tested, 0.45% active | B-score at 10 µM | P49798;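 active = B-score, a plate-corrected calcium signal, over three deviations above library mean, with baseline fluorescence within five deviations of library mean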;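 note: RGS4 expression induced by doxycycline in cells with stable M3 receptor; B-score is computed from the integrated fluorescence ratio over baseline after carbachol; higher B-score means a larger calcium signal and so more RGS4 inhibition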
Target sequence (P49798 whole entry, looked up): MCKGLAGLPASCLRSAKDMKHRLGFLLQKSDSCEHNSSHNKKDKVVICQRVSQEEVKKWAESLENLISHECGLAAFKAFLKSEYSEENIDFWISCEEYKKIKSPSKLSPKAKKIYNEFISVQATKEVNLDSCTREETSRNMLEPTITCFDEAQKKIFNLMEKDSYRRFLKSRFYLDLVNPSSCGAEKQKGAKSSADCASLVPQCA
MrgX1 antag – blocks BAM8-22 activation of human MrgX1 receptor; MRGX1-HEK293 calcium flux, Fluo-4, BAM8-22 antagonism; stronger effect = lower value; B-score at 10 µM; 310,000 tested, 1.3% active;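 active = calcium-response B-score plate-corrected more than 3 library SD below zero, starting fluorescence within 5 deviations, no agonist response on first addition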;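 note: peak minus trough fluorescence over baseline after final BAM8-22 challenge near maximal dose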
Target sequence (Q96LB2 whole entry, looked up): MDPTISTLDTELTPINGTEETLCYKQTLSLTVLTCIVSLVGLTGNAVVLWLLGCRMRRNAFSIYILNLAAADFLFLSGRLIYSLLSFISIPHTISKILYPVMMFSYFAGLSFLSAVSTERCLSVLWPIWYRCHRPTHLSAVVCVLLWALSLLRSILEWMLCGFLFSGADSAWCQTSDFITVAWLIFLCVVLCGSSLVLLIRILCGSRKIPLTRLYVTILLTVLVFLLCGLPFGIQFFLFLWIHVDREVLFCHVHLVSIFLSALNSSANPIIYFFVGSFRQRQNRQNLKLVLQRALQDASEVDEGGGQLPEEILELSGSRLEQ
MrgX1 agonist – human MrgX1 receptor agonism, primary screen | Q96LB2 | MrgX1-HEK293 cells, Fluo-4 calcium fluorescence, agonist mode; stronger effect = higher value | B-score at 10 µM | 310,000 tested, 0.44% active | AID 588627;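 active = calcium response B-score plate-corrected fluorescence ratio at least 3 library SD, with starting fluorescence B-score inside 5 SD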
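Test system: Stable human MrgX1 HEK293 cell line | Schedule: Overnight plating before 1 h dye loading | Read-out basis: Baseline-normalised fluorescence change ratio, B-scored | Detection: Kinetic calcium dye fluorescence, Fluo-4 NW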
MrgX1 PAM – human MrgX1 positive allosteric modulation, primary screen. Q96LB2. 310,000 tested, 0.63% active. B-score at 10 µM. MrgX1-HEK293, Fluo-4 calcium flux, FDSS; stronger effect = higher value. AID 588675;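 active = plate-corrected calcium response at least 3 library SD above typical, normal starting fluorescence, not activating the receptor alone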;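 note: compound read alongside a low EC10 to EC30 dose of BAM8-22 agonist; peak minus trough fluorescence over baseline measured at the second addition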
RGS4 act – RGS4 potentiation or activation; HEK293 M3R/inducible RGS4, carbachol calcium flux Fluo4; stronger effect = lower value; B-score at 10 µM; 310,000 tested, 0.92% active; AID 463111;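 active = B-score of the integrated calcium signal more than 4 SD below the library mean, with starting fluorescence not abnormally high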;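 note: negative B-score means reduced calcium response which marks RGS4 activation or potentiation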
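Material: M3R-expressing HEK293 line, RGS4 induced by doxycycline | Schedule: Overnight RGS4 induction, 30 min dye load 37 °C, 20 min compound RT | Measured by: Fluo4 fluorescence kinetic imaging of calcium | Read-out: Integrated calcium ratio converted to B score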
MrgX1 ant reconf – confirmation of human MrgX1 receptor antagonists; AID 602420; remaining BAM8-22 calcium response % of control (stronger effect = lower value), % at 10 µM; 2,300 tested, 19% active; shares compounds with MrgX1 antag; MrgX1-HEK293, BAM8-22 calcium flux, Fluo-4; stronger effect = lower value;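 active = remaining agonist calcium response no higher than 100% minus 3 SD of agonist-only control wells, with starting fluorescence near control levels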;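 note: agonist BAM8-22 given at a near maximal EC90 to ECmax level; peak minus minimum fluorescence divided by baseline after agonist addition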
HEK293 Ca flux – MrgX1 antagonist counter-screen hit in parental HEK293 cells; shares compounds with MrgX1 antag; Fluo-4 calcium fluorescence, FDSS; fluorescence ratio F(max-min)/F0 at 10 µM; 4,000 tested, 2% active; AID 624111;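 active = duplicate-averaged calcium fluorescence ratio at least three times the standard deviation of buffer wells, a nonspecific response in parental cells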
HEK293 Ca counter – MrgX1 allosteric activator counter-screen hit in parental HEK293 cells; shares compounds with MrgX1 antag; parental HEK293 calcium flux, Fluo-4 fluorescence ratio; stronger effect = higher value; fluorescence ratio F(max-min)/F0 at 10 µM; 4,000 tested, 0.4% active; AID 624114;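 active = calcium fluorescence ratio, averaged over duplicates, at least 3 SD of the buffer-well ratio, meaning a nonspecific response in receptor-free cells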;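 note: untransfected parental HEK293 lacking MrgX1 used as counterscreen for MrgX1 allosteric activators; fluorescence change taken during the second addition on a kinetic imager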
HEK293 Ca cntr2 – counter-screen for MrgX1 activators: effect in parental HEK293 cells; fluorescence ratio F(max-min)/F0 at 10 µM; shares compounds with MrgX1 antag; 4,000 tested, 8.7% active; Fluo-4 calcium fluorescence (FDSS); stronger effect = higher value;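 active = calcium fluorescence ratio at least three times the spread of buffer wells, meaning a non-specific response in parental cells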
Numbers without * were called inactive; i = inactive; x = not tested or not shown. Shown are actives, neighbours in structure and some others; about 3.5% of the full set was active somewhere.

SMILES	RGS4 block	MrgX1 antag	MrgX1 agonist	MrgX1 PAM	RGS4 act	MrgX1 ant reconf	HEK293 Ca flux	HEK293 Ca counter	HEK293 Ca cntr2
CSc1cccc(N2CC(C(=O)Nc3ccccc3N3CCCC3)CC2=O)c1 (stereo not given)	i	i	i	i	i	x	x	x	x
N#Cc1c(-c2cccs2)cc(C2CC2)nc1SCC(N)=O	i	i	i	i	i	x	x	x	x
COc1cc(S(=O)(=O)N2CCOCC2)ccc1NC(=O)CN1c2cccc3cccc(c23)S1(=O)=O	i	-8.38*	i	i	i	i	i	i	i
O=C(Nc1cccnc1)c1cccc(S(=O)(=O)N2CCCCC2)c1	i	-6.41*	i	i	i	i	i	i	i
COc1ccc(CCNC(=O)CCS(=O)(=O)c2ccc3nc(C)sc3c2)cc1OC	i	i	i	i	i	x	x	x	x
COc1cccc(-c2c(C(=O)N/N=C(\C)c3ccc(Cl)s3)nnn2-c2nonc2N)c1	i	i	i	i	i	x	x	x	x
CC(C)CC(=O)N1CCN(Cc2ccccc2[N+](=O)[O-])CC1	i	i	i	i	i	x	x	x	x
O=C(CSc1n[nH]c(=O)n1C1CC1)Nc1cc(Cl)ccc1Oc1ccccc1	i	-8.42*	i	i	i	i	i	i	i
CCOC(=O)c1sc(=NC(=O)c2ccccc2)n(C)c1C	i	i	i	i	i	x	x	x	x
O=C(c1nc2ccccn2c1CN1CCC(Cc2ccccc2)CC1)N1CCCC1	i	i	i	i	i	x	x	x	x
O=C(CSc1nnc(CNC(=O)c2ccc(F)cc2)o1)NCc1ccc2c(c1)OCO2	i	-7.62*	i	i	i	i	i	i	i
O=C(NCCN1CCOCC1)c1ccc2c(c1)N(Cc1ccccc1)C(=O)CS2	i	i	i	i	i	x	x	x	x
Cc1nnc(Oc2ccccc2F)c2ccccc12	i	-6.05*	i	i	i	85.2%*	i	i	i
CC1CC(C)CN(C(=S)Nc2ccc(SC(F)F)cc2)C1 (stereo not given)	i	-4.99*	i	i	i	i	i	i	i
CC1(C)Oc2ccc3ccc(=O)oc3c2/C(=C/Nc2ccccc2)C1=O	i	i	i	i	i	x	x	x	x
CCOC(=O)C1CCCN(C(=O)CSc2nccn2C)C1 (stereo not given)	i	i	i	i	i	x	x	x	x
Cc1cc(N2C(=O)C3C4CC(c5ccccc5)C(C4)C3C2=O)no1 (stereo not given)	i	i	i	i	i	x	x	x	x
c1ccc(Nc2ccccc2Nc2ccccn2)nc1	i	-4.72*	i	i	i	78.4%*	i	i	i
O=C(CCC(=O)Nc1ccccc1Cl)NN=C1CCCC1	i	i	i	i	i	x	x	x	x
Cc1cc(C)c(C#N)c(SCC(=O)Nc2ccc3c(c2)OCO3)n1	i	-6.95*	i	i	i	i	i	i	i
CCC(NC(=O)c1ccccc1NC(=O)c1ccco1)C(=O)O (stereo not given)	i	-7.6*	i	i	i	i	i	i	i
Cn1cc([C@@H]2C[C@H]3CN(Cc4cccc(Cl)c4)C(=O)[C@]34CCCN24)c2ccccc21	i	-5.22*	i	i	i	i	i	i	i
CCOc1ncccc1C(=O)OCC(=O)NCc1ccc2c(c1)OCO2	i	-4.94*	i	i	i	i	i	i	i
Nc1nc2c(ncn2[C@H]2C[C@H](O)[C@@H](CO)O2)c(=O)[nH]1	i	i	i	i	i	x	x	x	x
